Screens from PubChem.
TCR-CD3 inh = blocks the human TCR-CD3 interaction; TAMRA-labeled TCR probe fluorescence, biochemical; actives 0.37% (n = 360,000); AID 651800; inhibition, % at 9.4 µM; in the data active = inhibition above about 19%;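 note: recombinant mutant TCR 2C K166C tagged with TAMRA read by polarization; 0% = receptor in buffer alone and 100% = receptor with positive control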
SIAE inh = inhibitors of human sialic acid acetylesterase SIAE. Q9HAT2. SIAE FP-Rh probe binding, fluorescence polarization. inhibition, % at 9.66 µM. actives 0.69% (n = 370,000). AID 1053197;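 active = inhibition above a cutoff: mean of compounds within the control limits plus 3 SD of those, cut at about 17% in these data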;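 note: 0% = plate median of compound wells and 100% = probe without SIAE protein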
Target sequence (Q9HAT2 whole entry, looked up): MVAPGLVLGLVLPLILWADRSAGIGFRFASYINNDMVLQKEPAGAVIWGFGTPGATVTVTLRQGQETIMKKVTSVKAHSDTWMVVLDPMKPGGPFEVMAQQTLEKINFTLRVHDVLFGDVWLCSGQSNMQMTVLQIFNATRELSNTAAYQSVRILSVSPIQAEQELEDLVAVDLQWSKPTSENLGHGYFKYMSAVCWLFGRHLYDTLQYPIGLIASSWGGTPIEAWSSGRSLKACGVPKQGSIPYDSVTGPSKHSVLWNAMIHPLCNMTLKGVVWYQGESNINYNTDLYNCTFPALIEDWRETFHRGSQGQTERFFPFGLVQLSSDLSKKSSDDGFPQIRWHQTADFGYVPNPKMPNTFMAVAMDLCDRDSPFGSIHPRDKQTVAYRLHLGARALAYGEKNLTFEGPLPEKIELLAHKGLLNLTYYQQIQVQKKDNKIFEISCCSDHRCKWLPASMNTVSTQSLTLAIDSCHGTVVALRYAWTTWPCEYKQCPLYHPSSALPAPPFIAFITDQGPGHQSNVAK
HTRA1 inhibitor = HTRA1 (human) protease inhibition; Q92743; recombinant HTRA1, FP-rhodamine activity-based probe, fluorescence polarization; inhibition, % at 5.96 µM; actives 0.5% (n = 340,000); AID 504803; in the data active = inhibition above about 36%;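 note: 0% = enzyme with DMSO and 100% = wells lacking enzyme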
PRMT1 FP inh = inhibitors of human PRMT1 | recombinant PRMT1, activity-based probe fluorescence polarization | inhibition, % at 2.79 µM | actives 1.3% (n = 370,000) | AID 652257;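 active = inhibition above about 21% made by adding two undisclosed values, limit read from the data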
ABHD4 inh = inhibits mouse alpha/beta hydrolase domain 4 | inhibition, % at 8.92 µM | AID 720543 | purified mABHD4, FP-Rh probe fluorescence polarization | actives 0.54% (n = 370,000) | Q8VD66;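 active = inhibition exceeding the mean over every tested compound plus 3 SD, cut at about 30% in these data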;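 note: 0% = plate median of compound wells and 100% = S159A mutant with DMSO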
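Material: mouse ABHD4 enzyme, wild type; Benchmarks: S159A mutant high control, sample median low control; Buffer or medium: HEPES pH 7.0, NaCl, Pluronic buffer; Signal: fluorescence polarization; Read-out: percent inhibition of probe binding, normalized to plate controls; Timing: pre-incubation 45 min, probe exposure 60 min, at 25 °C; Dosing: 8.92 µM, single dose.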
SIAE inh conf = human SIAE inhibition, confirmation. inhibition, % at 9.66 µM. actives 13% (n = 2,300). SIAE FP-Rh activity-based probe, fluorescence polarization. shares compounds with SIAE inh;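 active = mean inhibition of the replicates above the hit cutoff set in the primary screen, cut at about 17% in these data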;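 note: 0% = SIAE with DMSO and probe and 100% = probe without SIAE; inhibitors lower polarization as more probe stays unbound to SIAE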
Numbers without * were called inactive; · = not tested or not shown. This is a sample that favours compounds with a hit; in the whole collection about 2.7% have one here.

SMILES	TCR-CD3 inh	SIAE inh	HTRA1 inhibitor	PRMT1 FP inh	ABHD4 inh	SIAE inh conf
O=C(NCCO)c1cccc(Nc2nc(-c3ccccc3)c3cc(Cl)ccc3n2)c1	2	21*	-59	-1	-15	-29
O=C(C[n+]1cccc2ccccc21)c1ccc(Br)cc1	-4	20*	-2	1	2	-4
c1cc2c(cc1-c1cnc3n1CCC3)OCCO2	-4	17*	2	-1	0	-4
Cc1ccc(C)c(Cn2cnc3c(cnn3C(C)(C)C)c2=O)c1	2	22*	-5	6	-7	-2
Cn1cnc(S(=O)(=O)Nc2ccccc2C(=O)NCC2CC2)c1	4	17*	2	0	6	4
O=C(NC1CCCCCCC1)c1ccc(F)cc1	0	0	-1	-5	0	·
CC(C)c1ccc(NC(=O)/C(C#N)=C/c2ccncc2)cc1	-4	18*	-5	0	3	1
CCOC(=O)c1c(C)[nH]c(C)c1S(=O)(=O)N1CCOCC1	7	-9	1	-3	-5	·
COc1ccccc1Cc1c(-c2ccc(F)cc2)nc2ccc(Br)cn12	0	5	·	7	-9	·
Cc1cc(/C([O-])=C(/C(=S)Nc2ccc(F)cc2)[n+]2ccccc2)c(C)n1Cc1ccccc1Cl	-2	22*	12	-2	7	-2
O=[N+]([O-])c1ccccc1/C=N/n1c(-c2cccnc2)n[nH]c1=S	3	17*	-1	1	6	0
Cc1ccc(Nc2nc(N/N=C/c3c[nH]c4ccccc34)nc(N3CCOCC3)n2)cc1	-5	28*	25	2	11	9
Cc1cc(SCC(=O)N/N=C/c2ccc(O)cc2O)nc2ccccc12	2	23*	0	5	-2	-8
Cc1nn(-c2cccc(C(F)(F)F)c2)c(Cl)c1/C=N/Nc1cccc(C(=O)O)c1	1	26*	-8	5	7	13
CCN(CC)S(=O)(=O)c1cccc(C(=O)OC2CCOC2=O)c1 (stereo not given)	-3	2	6	8	-4	·
Cc1cc(C)nc(SCC(=O)c2ccc(C)c(C)c2)n1	6	-5	-5	-1	-2	·
Cn1c(O)c(C2=c3ccccc3=NC2=O)[nH]c1=S	-5	-2	6	-1	5	·
Oc1c(C(Nc2cccc(C(F)(F)F)c2)c2ccncc2)ccc2cccnc12 (stereo not given)	-5	0	25	12	11	·
C[C@@H]1ON(C)[C@H]2C[C@H]3c4[nH]c5c(-c6ccccc6)cccc5c4CCN3C(=O)[C@@H]12	-3	2	·	2	7	·
COc1cccc(CCNC(=O)CC2C(=O)NCCN2CC(C)(C)C)c1 (stereo not given)	9	17*	-2	2	3	-2
CN(C)c1nc2c(N)ncnc2n1C1OC(CO)C(O)C1O (stereo not given)	5	6	0	-3	-6	·
CCOC(=O)/C=C(\C)Sc1cc(O)c2ccccc2c1O	-8	18*	20	84*	34*	-1
COc1ccc(NC(=O)N(C)C[C@H]2OCc3cnnn3CCCC(=O)N([C@H](C)CO)C[C@@H]2C)c(OC)c1	-3	21*	·	4	-2	0
CC(OC(=O)c1ccc(Cl)nc1)C(=O)NC1CCCC1 (stereo not given)	-5	19*	-1	0	0	-2
CC(NC(=O)CCn1c(=S)[nH]c2ccsc2c1=O)c1ccccc1 (stereo not given)	-5	19*	1	2	3	1
SMILES	TCR-CD3 inh	SIAE inh	HTRA1 inhibitor	PRMT1 FP inh	ABHD4 inh	SIAE inh conf
CCSc1nc2c(c(=O)[nH]1)C(c1ccc(C)cc1)C1=C(CCCC1=O)N2 (stereo not given)	1	-8	9	4	-8	·
C/C(=N/OCO/N=C(/C)c1ccc(F)cc1)c1ccc(F)cc1	0	8	3	0	7	·
O=C(NCc1ccccc1)C1Nc2ccc(OC(F)(F)F)cc2C2C=CCC12 (stereo not given)	-3	10	17	12	12	·
COc1cc(NC(=O)Nc2nc(C(N)CCc3ccccc3)cs2)cc(OC)c1OC (stereo not given)	-12	33*	·	-4	16	22*
COc1ccc([C@@]23CCN=C2c2[nH]c4ccccc4c2CCN3)c(N)c1	·	19*	·	5	11	2
CCN1CCN(S(=O)(=O)c2ccc(Cl)c(C(=O)N(C)CCOc3ccc(Cl)cc3)c2)CC1	-1	20*	-3	-6	-1	1
Cc1cccc(C)c1-n1nnnc1C(c1ccnc2ccccc12)N(C)Cc1ccc(Cl)c(Cl)c1 (stereo not given)	-1	11	·	3	11	·
CCN(CC)c1ccc(C2Nc3cccc4cccc(c34)N2)c(O)c1	-4	10	18	2	23	·
COc1cc(/C=N/Nc2nc3ccccc3s2)ccc1OC(=O)c1ccccc1F	-1	21*	-2	-1	5	-11
COc1cc(-c2cc(NC(C)=O)c3ncc(-c4ccc(F)cc4)n3c2)cc(OC)c1OC	6	-9	·	-1	-1	·
Clc1cccc(N/N=C/c2ccc(N3CCOCC3)cc2)c1	1	3	20	0	10	·
Cc1ccc(NC(=O)Cc2cccc(OC(F)F)c2)c(S(=O)(=O)N2CCOCC2)c1	·	6	·	-5	-3	·
N#Cc1ccccc1CSc1nc(O)cc(=O)[nH]1	3	17*	3	-1	-3	-5
O=C(Nc1ccccc1)OCCN1CCCC12CCC(c1ccccc1)CC2 (stereo not given)	·	-6	·	4	-1	·
Cc1ccc(S(=O)(=O)Cc2cc(F)c([N+](=O)[O-])cc2[N+](=O)[O-])cc1	·	·	-6	·	·	·
CCc1nc2sc3c(c2c(=O)o1)CCCC3	-2	20*	6	5	5	9
CCn1c(SCC(=O)NN=Cc2c[nH]c3ccccc23)nc2ccccc21	·	3	·	3	6	·
Cc1ccc(NC(=S)NNC(=O)CSc2nc3sc4c(c3c(=O)n2-c2ccccc2)CCCC4)cc1	·	2	·	-2	7	·
Cc1ccc(OC(=O)N(C)C[C@H]2OCc3cn(nn3)CCCC(=O)N([C@@H](C)CO)C[C@@H]2C)cc1	-1	14	·	5	6	·
O=C(Cn1nc(C(=O)O)c2ccccc2c1=O)Nc1ccc(Cl)c(S(=O)(=O)N2CCOCC2)c1	2	-36	-15	-6	-16	·
C(=N\Nc1nc(Nc2ccccc2)nc(N2CCOCC2)n1)/c1c[nH]c2ccccc12	-9	19*	·	-3	15	24*
